Test results: ChEMBL document CHEMBL4325910, “Design and synthesis of rosiglitazone-ferulic acid-nitric oxide donor trihybrids for improving glucose tolerance” (Eur J Med Chem, 2019)
Active and inactive are the calls of the source. The calls are words filed in the database; no cut-off is given here.

Legend:
3T3-L1 [1] = assay: Induction of insulin-stimulated 2-NBDG uptake in TNF-alpha-induced insulin resistant mouse 3T3L1 cells at 10 uM preincubated for 48 hrs followed by 2-NBDG addition measured after 30 mins in presence of insulin by fluorescence assay; assay type: functional, cell-based
In short: (§1)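 Day-8 differentiated 3T3-L1 adipocytes received TNF-α (4 ng/mL) daily for 4 days. They were pretreated in triplicate for 48 h (C-PTIO 20 μM where indicated), then given 100 μM 2-NBDG at 37 °C for 30 min in the dark, with or without insulin. After KRP washes, fluorescence was read at Ex/Em 485/515 nm. Three experiments, mean ± SD.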

[2] = Toxicity in spontaneous db/db BKS.Cg-Dock7m +/+ Leprdb/J mouse assessed as body weight gain at 27 umol/kg, po administered as daily dose via gavage treated for 18 days measured post last dose (reference value: 5.6 +/- 2.1 g); assay type: organism-based; settings: in vivo, 432 h
hERG (KCNH2) [3] = biological target: T1, hERG (KCNH2) (Homo sapiens, UniProt Q12809); assay: Inhibition of human ERG expressed in CHO cells at 2.5 uM by patch clamp assay relative to control; assay type: cell-based; settings: CHO cells that express hERG
Aquaporin-2 [4] = biological target: T2, Aquaporin-2 (Homo sapiens, UniProt P41181); assay: Induction of membrane translocation of biotinylated human AQP2 expressed in rat IMCD cells at 10 to 50 uM after 30 mins by FITC-staining based confocal fluorescence microscopic analysis; assay type: cell-based; settings: 0.5 h
T2 sequence (P41181 whole entry): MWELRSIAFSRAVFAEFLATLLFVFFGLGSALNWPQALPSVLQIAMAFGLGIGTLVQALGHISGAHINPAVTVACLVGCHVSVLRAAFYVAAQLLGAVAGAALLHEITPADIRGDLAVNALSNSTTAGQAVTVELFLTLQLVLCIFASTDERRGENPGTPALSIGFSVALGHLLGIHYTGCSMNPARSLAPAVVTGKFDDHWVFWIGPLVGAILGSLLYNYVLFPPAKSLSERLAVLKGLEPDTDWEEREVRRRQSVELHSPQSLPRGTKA
In short: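 Primary SD rat IMCD cells, day 5, were transfected with a human AQP2 plasmid (5 h, serum-free) and cultured 48 h. They were treated for 30 min, with 0.1% DMSO as vehicle and forskolin 100 μM as reference. Cells were fixed in paraformaldehyde, permeabilized with Triton X-100 and quenched with H2O2/methanol. They were stained with FITC-anti-AQP2 and imaged by confocal microscopy.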

Platelet [5] = assay: Antiplatelet activity in platelet rich plasma (unknown origin) assessed as inhibition of arachidonic acid-induced platelet aggregation; assay type: functional, cell-based
hERG (KCNH2) [6] = biological target: T1, hERG (KCNH2); assay: Inhibition of human ERG expressed in CHO cells at 5 uM by patch clamp assay relative to control; assay type: cell-based; settings: CHO cells that express hERG
[7] = Toxicity in ICR mouse assessed mouse mortality at 5000 mg/kg, po administered as single dose via gavage treated on day 1 and measured daily up to 14 days; assay type: organism-based; settings: in vivo, 336 h
In short: (§2)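 Mice of both sexes, 7 weeks old, were randomized and given one oral gavage dose on day 1. Dose levels were 500, 1000, 2000, 3000, 4000 or 5000 mg/kg, or 2000, 4000 and 5000 mg/kg, with n = 10 per group. Behaviour, health and mortality were checked daily for 14 days, and total deaths were counted on day 14. LD50 was calculated with 95% confidence limits.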

Platelet [8] = assay: Antiplatelet activity in platelet rich plasma (unknown origin) assessed as inhibition of ADP-induced platelet aggregation; assay type: functional, cell-based
hERG (KCNH2) [9] = biological target: T1, hERG (KCNH2); assay: Inhibition of human ERG expressed in CHO cells at 1.25 uM by patch clamp assay relative to control; assay type: cell-based; settings: CHO cells that express hERG
hERG (KCNH2) [10] = biological target: T1, hERG (KCNH2); assay: Inhibition of human ERG expressed in CHO cells at 20 uM by patch clamp assay relative to control; assay type: cell-based; settings: CHO cells that express hERG
3T3-L1 [11] = assay: Induction of adipogenesis in mouse 3T3L1 preadipocytes assessed as increase in intracellular triglyceride level at 10 uM treated every other day up to day 14 by AdipoRed staining based confocal microscopic method; assay type: functional, cell-based
In short: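 3T3-L1 preadipocytes were grown to confluence plus 48 h. Differentiation was induced with 1.0 μM dexamethasone, 0.5 mM IBMX and 1.0 μg/mL insulin for 48 h, then insulin alone. Compound or 0.1% DMSO was added every other day to day 14. Cells were washed in KRP, stained with AdipoRed for 15 min in the dark, imaged confocally and read at Ex/Em 485/572 nm.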

hERG (KCNH2) [12] = biological target: T1, hERG (KCNH2); assay: Inhibition of human ERG expressed in CHO cells at 10 uM by patch clamp assay relative to control; assay type: cell-based; settings: CHO cells that express hERG
hERG (KCNH2) [13] = biological target: T1, hERG (KCNH2); assay: Inhibition of human ERG expressed in CHO cells at 40 uM by patch clamp assay relative to control; assay type: cell-based; settings: CHO cells that express hERG
3T3-L1 [14] = assay: Induction of insulin-stimulated 2-NBDG uptake in TNF-alpha-induced insulin resistant mouse 3T3L1 cells preincubated for 48 hrs followed by 2-NBDG addition measured after 30 mins in presence of insulin by fluorescence assay; assay type: functional, cell-based; in short: as §1
L02 = assay: Inhibition of cellular glucose output in dexamethasone-induced insulin resistant human L02 cells assessed as insulin-stimulated glucose uptake at 10 uM preincubated for 24 hrs followed by insulin stimulation measured after 24 hrs by glucose oxidase method (reference value: 4.5 +/- 0.7%); assay type: functional; set-up: scale not given: the % may be the effect or the level left
[15] = biological target: Voltage-gated inwardly rectifying potassium channel KCNH2 (Homo sapiens, UniProt Q12809); assay: Inhibition of human ERG expressed in CHO cells by patch clamp assay; assay type: cell-based
[16] = Toxicity in po dosed ICR mouse administered as single dose via gavage treated on day 1 and measured daily up to 14 days; assay type: organism-based; settings: in vivo; in short: as §2
Aquaporin-2 [17] = biological target: T2, Aquaporin-2; assay: Induction of membrane translocation of biotinylated human AQP2 expressed in rat IMCD cells at 10 to 50 uM after 30 mins by Western blot analysis; assay type: cell-based; settings: 0.5 h
In short: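 Human AQP2-transfected primary rat IMCD cells were treated for 30 min. Surface proteins were biotinylated with sulfo-NHS-LC-biotin (3 mg/mL, 60 min, 4 °C), then cells lysed in 1% NP-40 and pulled down overnight on streptavidin beads. Biotinylated and total AQP2 (30 μg/lane) were blotted with anti-AQP2 and quantified by densitometry as the biotinylated/total ratio. Three experiments, mean ± SD.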

Mus musculus = assay: Antidiabetic activity in spontaneous db/db BKS.Cg-Dock7m +/+ Leprdb/J mouse assessed as decrease in blood glucose AUC at 10 mg/kg, po administered as daily dose via gavage for 18 days measured on day 12 up to 120 mins post glucose challenge by oral glucose tolerance test; assay type: functional, organism-based
In short: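 Male db/db mice (BKS.Cg-Dock7m +/+ Leprdb/J), 6 weeks old on purchase, randomized, n=8 per group. Dosed by gavage in 0.5% CMC-Na daily for 18 consecutive days. Vehicle-dosed db/db and C57BL/6 mice served as model and control. Fasting glucose was read by glucometer every three days. On day 12, after an overnight fast, 2 g/kg glucose was given orally. Blood glucose was read at 0–120 min and AUC calculated. Mean ± SEM.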

[18] = Metabolic stability in simulated intestinal fluid at pH 6.8 measured after 2 hrs by HPLC analysis; assay type: ADME; settings: read-out: Stability
In short: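 Gastric fluid was 1% pepsin in water, pH 1.5. Intestinal fluid was 1% trypsin with 0.68% KH2PO4, pH 6.8. Compound (100 mM DMSO stock) was diluted 1:1000 into each, in triplicate. Incubation was at 37 °C for 0, 2, 4, 6, 16 or 24 h. Acetonitrile (3 volumes) stopped it, then HPLC at 254 nm.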

T1 sequence (Q12809 whole entry): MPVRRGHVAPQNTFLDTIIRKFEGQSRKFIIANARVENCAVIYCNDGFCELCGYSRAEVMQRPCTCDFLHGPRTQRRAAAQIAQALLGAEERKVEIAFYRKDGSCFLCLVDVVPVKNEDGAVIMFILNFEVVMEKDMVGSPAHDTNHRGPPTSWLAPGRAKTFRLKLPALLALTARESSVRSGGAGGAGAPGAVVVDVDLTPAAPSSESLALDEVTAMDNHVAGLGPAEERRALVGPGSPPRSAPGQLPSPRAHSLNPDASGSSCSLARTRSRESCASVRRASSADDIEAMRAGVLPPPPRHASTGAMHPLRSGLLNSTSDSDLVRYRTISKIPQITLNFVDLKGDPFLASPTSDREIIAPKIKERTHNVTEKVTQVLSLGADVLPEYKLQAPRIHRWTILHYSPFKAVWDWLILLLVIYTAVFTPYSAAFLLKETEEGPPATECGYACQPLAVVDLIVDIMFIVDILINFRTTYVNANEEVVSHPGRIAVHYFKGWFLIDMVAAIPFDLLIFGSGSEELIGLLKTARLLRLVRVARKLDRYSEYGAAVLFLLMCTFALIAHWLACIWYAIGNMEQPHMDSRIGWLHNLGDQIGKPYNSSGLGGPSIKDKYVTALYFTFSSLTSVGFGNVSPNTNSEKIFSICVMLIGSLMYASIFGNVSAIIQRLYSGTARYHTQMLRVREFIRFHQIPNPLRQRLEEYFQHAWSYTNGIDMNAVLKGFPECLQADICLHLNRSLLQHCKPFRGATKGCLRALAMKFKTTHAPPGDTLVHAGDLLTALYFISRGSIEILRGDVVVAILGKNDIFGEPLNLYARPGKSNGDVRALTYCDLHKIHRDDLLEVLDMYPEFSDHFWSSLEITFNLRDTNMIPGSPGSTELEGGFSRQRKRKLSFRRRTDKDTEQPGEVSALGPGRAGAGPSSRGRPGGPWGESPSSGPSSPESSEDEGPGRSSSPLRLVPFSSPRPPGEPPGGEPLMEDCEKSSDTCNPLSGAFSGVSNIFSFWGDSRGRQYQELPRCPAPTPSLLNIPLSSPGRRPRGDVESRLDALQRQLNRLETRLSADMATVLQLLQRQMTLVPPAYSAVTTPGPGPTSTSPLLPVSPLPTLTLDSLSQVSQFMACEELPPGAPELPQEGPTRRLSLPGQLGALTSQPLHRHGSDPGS
Sequence of Voltage-gated inwardly rectifying potassium channel KCNH2 (Q12809 whole entry): as above

CN(CCOc1ccc(CC2SC(=O)NC2=O)cc1)c1ccccn1 (configuration not stated) [ROSIGLITAZONE]
Activity (3T3-L1 [1]): Active
Activity [2]: 6.6 g
inhibition at 2.5 µM (hERG (KCNH2) [3]): 17.3%
Activity (Aquaporin-2 [4]): Active
IC50 (Platelet [5]): 6400 µM
inhibition at 5 µM (hERG (KCNH2) [6]): 23.3%
Activity [7]: Toxic
IC50 (Platelet [8]): 5700 µM
inhibition at 1.25 µM (hERG (KCNH2) [9]): 9.38%
inhibition at 20 µM (hERG (KCNH2) [10]): 42.5%
Activity (3T3-L1 [11]): Active
inhibition at 10 µM (hERG (KCNH2) [12]): 30.1%
inhibition at 40 µM (hERG (KCNH2) [13]): 57.9%
EC50 (3T3-L1 [14]): 1.72 µM
Activity (L02): 11.8%
IC50 [15]: 29.5 µM
LD50 at 336 h [16]: 2580 mg/kg
Activity (Aquaporin-2 [17]): Active
Activity (Mus musculus): Active

CCN(CC)/[N+]([O-])=N/OCOC(=O)/C=C/c1ccc(OC(=O)OCN2C(=O)SC(Cc3ccc(OCCN(C)c4ccccn4)cc3)C2=O)c(OC)c1 (configuration not stated)
Activity (3T3-L1 [1]): Active
Activity [2]: 3.4 g
inhibition at 2.5 µM (hERG (KCNH2) [3]): 10.8%
remaining at 2 h [18]: 97.7%
Activity (Aquaporin-2 [4]): Not Active
IC50 (Platelet [5]): 700 µM
inhibition at 5 µM (hERG (KCNH2) [6]): 14.5%
IC50 (Platelet [8]): 2100 µM
inhibition at 1.25 µM (hERG (KCNH2) [9]): 9.06%
inhibition at 20 µM (hERG (KCNH2) [10]): 26.2%
Activity (3T3-L1 [11]): Active
inhibition at 10 µM (hERG (KCNH2) [12]): 18%
inhibition at 40 µM (hERG (KCNH2) [13]): 39.5%
EC50 (3T3-L1 [14]): 1.08 µM
Activity (L02): 47.8%
IC50 [15]: > 40 µM
LD50 at 336 h [16]: > 5000 mg/kg
Activity (Aquaporin-2 [17]): Not Active
